Data as given in ChEMBL document CHEMBL4622968, “Discovery of [1,2,4]triazolo[4,3-a]pyridines as potent Smoothened inhibitors targeting the Hedgehog pathway with improved antitumor activity in vivo” (Bioorg Med Chem, 2020).

Legend:
T47D = test: Antiproliferation activity against human T47D cells assessed as reduction in cell viability incubated for 72 hr by MTT assay; type: functional, cell-based
Outline: (§1)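 MTT assay. Cells were plated overnight and exposed to a range of concentrations for 72 h. MTT was then added for 4 h and absorbance read at 570 nm. Inhibition% = [(control − compound)/(control − blank)] × 100. IC50 was fitted from the curves. Mean ± S.D. of 3–5 separate experiments. RPMI 1640 + 10% FBS; MCF10A in DMEM/F12 with 5% horse serum, EGF, hydrocortisone, insulin and cholera toxin.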

[1] = Inhibition of hedgehog pathway in mouse NIH/3T3 cells harboring GRE-Luc assessed as inhibition of SAG-induced Hh signaling pathway by dual luciferase reporter gene assay; type: cell-based; conditions: NIH3T3
Outline: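 NIH3T3 cells co-transfected with 8×3' Gli-BS-delta51-Luc II firefly reporter and pRL-TK Renilla plasmid; after 24 h treated with compounds plus SAG (pathway activator). Gli luciferase normalized to Renilla (dual-luciferase read-out); IC50 = concentration halving normalized signal; mean ± S.D. of 3–5 separate experiments.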

MDA-MB-468 = test: Antiproliferation activity against human MDA-MB-468 cells assessed as reduction in cell viability incubated for 72 hr by MTT assay; type: functional, cell-based; conditions: MDA-MB-468, 72 h; outline: as §1
MDA-MB-231 = test: Antiproliferation activity against human MDA-MB-231 cells assessed as reduction in cell viability incubated for 72 hrs measured after 4 hrs by MTT assay; type: functional, cell-based; outline: as §1
MCF7 = test: Antiproliferation activity against human MCF7 cells assessed as reduction in cell viability incubated for 72 hrs by MTT assay; type: functional, cell-based; conditions: MCF7, 72 h; outline: as §1
A549 = test: Antiproliferation activity against human A549 cells assessed as reduction in cell viability incubated for 72 hrs by MTT assay; type: functional, cell-based; conditions: A549, 72 h; outline: as §1
U-251 = test: Antiproliferation activity against human U251 cells assessed as reduction in cell viability incubated for 72 hrs by MTT assay; type: functional, cell-based; conditions: U-251, 72 h; outline: as §1
AN3-CA = test: Antiproliferation activity against human AN3CA cells assessed as reduction in cell viability incubated for 72 hr by MTT assay; type: functional, cell-based; outline: as §1
HeLa = test: Antiproliferation activity against human HeLa cells assessed as reduction in cell viability incubated for 72 hrs by MTT assay; type: functional, cell-based; outline: as §1

SMILES	IC50 (T47D) [µM]	IC50 [1] [µM]	IC50 (MDA-MB-468) [µM]	IC50 (MDA-MB-231) [µM]	IC50 (MCF7) [µM]	IC50 (A549) [µM]	IC50 (U-251) [µM]	IC50 (AN3-CA) [µM]	IC50 (HeLa) [µM]
O=C(Nc1ccc(Cl)c(-c2nnc3c(Cl)cccn23)c1)c1ccccn1	> 100	1.08	> 100	92	96.4	> 100	79	> 100	75.5
Cc1nc(C(=O)Nc2ccc(Cl)c(-c3nnc4c(Cl)cccn34)c2)cs1	> 100	> 10	> 100	> 100	> 100	> 100	74.3	> 100	79.8
O=C(Nc1ccc(Cl)c(-c2nnc3c(Cl)cccn23)c1)c1ccc(F)cc1Cl	> 100	8.22	> 100	75	> 100	> 100	> 100	> 100	> 100
O=C(Nc1ccc(Cl)c(-c2nnc3c(Cl)cccn23)c1)c1ccon1	> 100	> 10	> 100	> 100	> 100	42.7	> 100	> 100	> 100
Cc1cc(Cl)ccc1C(=O)Nc1ccc(Cl)c(-c2nnc3c(Cl)cccn23)c1	> 100	> 10	34.3	> 100	> 100	> 100	> 100	> 100	> 100
CS(=O)(=O)c1ccc(C(=O)Nc2ccc(Cl)c(-c3nnc4c(Cl)cccn34)c2)cc1	> 100	1.77	> 100	> 100	94.2	> 100	> 100	> 100	> 100
CS(=O)(=O)c1cccc(C(=O)Nc2ccc(Cl)c(-c3nnc4c(Cl)cccn34)c2)c1	> 100	2.98	> 100	> 100	88.9	> 100	> 100	> 100	86.4
O=C(Nc1ccc(Cl)c(-c2nnc3c(Cl)cccn23)c1)c1ccccc1	> 100	0.77	> 100	58.2	> 100	76.9	73.5	67.6	> 100
O=C(Nc1ccc(Cl)c(-c2nnc3c(Cl)cccn23)c1)c1c(F)cccc1Cl	> 100	> 10	57.6	> 100	> 100	72.3	> 100	> 100	> 100
O=C(Nc1ccc(Cl)c(-c2nnc3c(Cl)cccn23)c1)c1cccnc1	> 100	> 10	> 100	> 100	> 100	> 100	> 100	> 100	> 100
